Data set [1] is filed under the species Mus musculus. Description: Degree of leukopenia produced by compound is assessed form Percent change in white cells on days 5. It counts as functional. The method in brief: (§1)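 BDG₁ male mice received a single ip dose on day 0. The dose series topped out at the LD₅₀ level, or at twice the optimal dose for some agents. Total white blood cell count was taken on days 3, 5 and 7 and expressed as % change from untreated controls. Significance was set at p ≤ 0.05 or p ≤ 0.01.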

The test system of data set [2] is Mus musculus. Description: Effect of compound on total white blood cell count in BDG1 male mice, after intraperitoneal administration at a dose 29.6 mg/kg on day 7. It counts as functional. Put shortly:
as §1

Data set [3] is filed under the species Mus musculus. The data set is described as follows: Half-wave potential produced by the compound at their optimal dose. It counts as functional. The arrangement: unit not given here.
For data set [4], the system named is Mus musculus. The data set is described as follows: Effect of compound on total white blood cell count in BDG1 male mice, after intraperitoneal administration at a dose of 39.4 mg/kg on day 5. The class given is functional. Put shortly:
(§2)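 Single ip dose given on day 0 to BDG1 male mice over a descending dose series. Total white blood cell count is expressed as % change from untreated control on days 3, 5 and 7. Significance is flagged at p ≤ 0.05 and p ≤ 0.01.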

For data set [5], the system named is Mus musculus. The data set is described as follows: Effect of compound on total white blood cell count in BDG1 male mice, after intraperitoneal administration at a dose of 39.4 mg/kg on day 3. The class given is functional. Put shortly:
as §2

For data set [6], the system named is Mus musculus. Description: Effect of compound on total white blood cell count in BDG1 male mice, after intraperitoneal administration at a dose of 22.2 mg/kg on day 3. The class given is functional. Put shortly:
as §2

In data set [7] the test system is Mus musculus. Description: Effect of compound on total white blood cell count in BDG1 male mice, after intraperitoneal administration at a dose of 22.2 mg/kg on day 5. It counts as functional. The method in brief: as §2
Data set [8] has as its system Mus musculus. The data set is described as follows: Effect of compound on total white blood cell count in BDG1 male mice, after intraperitoneal administration at a dose of 22.2 mg/kg on day 7. It counts as functional. Put shortly: as §2
For data set [9], the system named is Mus musculus. The data set is described as follows: Effect of compound on total white blood cell count in BDG1 male mice, after intraperitoneal administration at a dose of 29.6 mg/kg on day 3. It counts as functional. The method in brief:
as §2

Data set [10] has as its system Mus musculus. The data set is described as follows: Effect of compound on total white blood cell count in BDG1 male mice, after intraperitoneal administration at a dose of 29.6 mg/kg on day 5. The class given is functional. The method in brief: as §2
For data set [11], the system named is Mus musculus. The data set is described as follows: Effect of compound on total white blood cell count in BDG1 male mice, after intraperitoneal administration at a dose of 50.9 mg/kg on day 3. The class given is functional. Put shortly:
(§3)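 Single ip dose given on day 0 to BDG₁ male mice. Total white blood cell count measured on days 3, 5 and 7, expressed as % change from control. Highest dose was at the LD₅₀, or at twice the optimal dose where so footnoted. Significance reported at p ≤ 0.05 and p ≤ 0.01. D marks death of one or more mice.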

For data set [12], the system named is Mus musculus. The data set is described as follows: Effect of compound on total white blood cell count in BDG1 male mice, after intraperitoneal administration at a dose of 50.9 mg/kg on day 7. The class given is functional. Put shortly:
as §3

Data set [13] has as its system Mus musculus. The data set is described as follows: Minimum effective dose that show activity against P-388 murine leukemia cells in CDF1 female mice, after intraperitoneal administration (optimal dose is 12.8 mg/kg). It counts as functional. The note with it: P388, ip, read-out: MED. Put shortly:
(§4)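 10⁶ P-388 ascites cells implanted ip in CDF₁ female mice. Six mice per dose, 10 saline-injected controls, and a concurrent mitomycin C reference group. %T/C = median survival time of treated/control × 100. MED is the lowest dose giving %T/C > 125. Therapeutic ratio = optimal dose/MED.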

For data set [14], the system named is Mus musculus. Description: Number of tumored survivors, 45 days after administration of compound at a dose of 18 mg/kg/day in mice. The class given is functional.
The test system of data set [15] is Mus musculus. Description: Activity of compound dose of 1.13 mg/kg/day against Murine B-16 Melanocarcinoma in mice. The class given is functional.
In data set [16] the test system is Mus musculus. The data set is described as follows: Activity of compound dose of 18 mg/kg/day against Murine B-16 Melanocarcinoma in mice. The class given is functional.
Data set [17] has as its system Mus musculus. The data set is described as follows: Activity of compound dose of 2.25 mg/kg/day against Murine B-16 Melanocarcinoma in mice. It counts as functional.
Data set [18] deals with Mus musculus. Description: Activity of compound dose of 36 mg/kg/day against Murine B-16 Melanocarcinoma in mice. It counts as functional.
Data set [19] concerns Mus musculus. Description: Activity of compound dose of 4.5 mg/kg/day against Murine B-16 Melanocarcinoma in mice. It counts as functional.
Data set [20] has as its system Mus musculus. Description: Activity of compound dose of 9 mg/kg/day against Murine B-16 Melanocarcinoma in mice. It counts as functional.
Data set [21] has as its system Mus musculus. The data set is described as follows: Antitumor activity against P-388 murine leukemia cells in CDF1 female mice after intraperitoneal administration at the specified optimal dose of 12.8 mg/kg. The class given is functional.
For data set [22], the system named is Mus musculus. The data set is described as follows: Number of cured survivors, 45 days after administration of compound at a dose of 18 mg/kg/day in mice. It counts as functional.
A short description of data set [23]: Therapeutic ratio is expressed as ratio of optimal dose and minimum effective dose. It counts as ADME. As to conditions: mouse; read-out: TR. Put shortly:
as §4

Data set [24] deals with Mus musculus. The data set is described as follows: Number of cured survivors, 45 days after administration of compound at a dose of 36 mg/kg/day in mice. The class given is functional.
Data set [25] has as its system Mus musculus. The data set is described as follows: Effect of compound on total white blood cell count in BDG1 male mice, after intraperitoneal administration at a dose of 12.8 mg/kg on day 7. The class given is functional. Put shortly: as §2
The test system of data set [26] is Mus musculus. The data set is described as follows: Effect of compound on total white blood cell count in BDG1 male mice, after intraperitoneal administration at a dose of 12.8 mg/kg on day 3. It counts as functional. The method in brief:
as §1

Data set [27] concerns Mus musculus. Description: Effect of compound on total white blood cell count in BDG1 male mice, after intraperitoneal administration at a dose of 12.8 mg/kg on day 5. It counts as functional. Put shortly:
as §1

Data set [28] has as its system Mus musculus. The data set is described as follows: Effect of compound on total white blood cell count in BDG1 male mice, after intraperitoneal administration at a dose of 25.6 mg/kg on day 3 (highest dose was twice the optimal dose). The class given is functional.
The subject of data set [29] is Mus musculus. The data set is described as follows: Effect of compound on total white blood cell count in BDG1 male mice, after intraperitoneal administration at a dose of 25.6 mg/kg on day 5 (highest dose was twice the optimal dose). It counts as functional.
The test system of data set [30] is Mus musculus. Description: Effect of compound on total white blood cell count in BDG1 male mice, after intraperitoneal administration at a dose of 25.6 mg/kg on day 7 (highest dose was twice the optimal dose). The class given is functional.
Data set [31] deals with Mus musculus. The data set is described as follows: Effect of compound on total white blood cell count in BDG1 male mice, after intraperitoneal administration at a dose of 2.24 mg/kg on day 3. The class given is functional. Put shortly:
as §2

Data set [32] has as its system Mus musculus. Description: Effect of compound on total white blood cell count in BDG1 male mice, after intraperitoneal administration at a dose of 2.24 mg/kg on day 7. It counts as functional. Put shortly: as §2
The subject of data set [33] is Mus musculus. Description: Effect of compound on total white blood cell count in BDG1 male mice, after intraperitoneal administration at a dose of 2.24 mg/kg on day 5. The class given is functional. The method in brief: as §2
Data set [34] has as its system Mus musculus. The data set is described as follows: Effect of compound on total white blood cell count in BDG1 male mice, after intraperitoneal administration at a dose of 5.3 mg/kg on day 3. The class given is functional. The method in brief:
as §3

Data set [35] concerns Mus musculus. The data set is described as follows: Effect of compound on total white blood cell count in BDG1 male mice, after intraperitoneal administration at a dose of 5.3 mg/kg on day 5. The class given is functional. Put shortly:
as §3

Data set [36] relates to Mus musculus. The data set is described as follows: Effect of compound on total white blood cell count in BDG1 male mice, after intraperitoneal administration at a dose of 3.98 mg/kg on day 5. It counts as functional. The method in brief: as §2
Data set [37] has as its system Mus musculus. The data set is described as follows: Effect of compound on total white blood cell count in BDG1 male mice, after intraperitoneal administration at a dose of 3.98 mg/kg on day 7. The class given is functional. The method in brief: as §2
Data set [38] concerns Mus musculus. The data set is described as follows: Effect of compound on total white blood cell count in BDG1 male mice, after intraperitoneal administration at a dose of 3.98 mg/kg on day 3. The class given is functional. Put shortly:
as §2

The subject of data set [39] is Mus musculus. The data set is described as follows: Effect of compound on total white blood cell count in BDG1 male mice, after intraperitoneal administration at a dose of 2.98 mg/kg on day 3. The class given is functional. Put shortly: as §2
The test system of data set [40] is Mus musculus. Description: Effect of compound on total white blood cell count in BDG1 male mice, after intraperitoneal administration at a dose of 2.98 mg/kg on day 5. The class given is functional. Put shortly: as §2
The subject of data set [41] is Mus musculus. The data set is described as follows: Effect of compound on total white blood cell count in BDG1 male mice, after intraperitoneal administration at a dose of 2.98 mg/kg on day 7. It counts as functional. The method in brief:
as §2

The test system of data set [42] is Mus musculus. Description: Effect of compound on total white blood cell count in BDG1 male mice, after intraperitoneal administration at a dose of 5.3 mg/kg on day 7. It counts as functional. Put shortly: as §3
For data set [43], the system named is Mus musculus. The data set is described as follows: Minimum effective dose that show activity against P-388 murine leukemia cells in CDF1 female mice, after intraperitoneal administration (optimal dose is 3.2 mg/kg). The class given is functional. As to conditions: P388, ip, read-out: MED. The method in brief:
as §4

Data set [44] concerns Mus musculus. Description: Antitumor activity against P-388 murine leukemia cells in CDF1 female mice after intraperitoneal administration at the specified optimal dose of 3.2 mg/kg. The class given is functional.

With `COC12[C@@H]3N[C@@H]3CN1C1=C(C(=O)C(NCc3ccco3)=C(C)C1=O)[C@@H]2COC(N)=O` (stereo partly drawn), the Change in data set [1] is reported as -54%; in [2], 0%; in data set [4], -74%; in data set [5], -84%; in [6] it was -70%; in data set [7], 62%. Also, the Change in [8] is reported as -1%; in data set [9], -78%; in data set [10] it was -67%; in [11] it was -76%; in data set [12], -64%. Besides, the E1/2 in data set [3] was -0.39. The minimal effective dose in data set [13] is < 0.4 mg/kg. Further, the Survivors in data set [14] came out at 1; in data set [22] it was 3; in [24], 6. Besides, the T/C (in general, the result in the treated group divided by that in the control group, in per cent) in [15] amounted to 125%; in [16] it was 219%; in data set [17] it was 148%; in data set [18], 247%; in data set [19], 170%; in data set [20], 186%. This molecule also returned a T/C in data set [21] of 276%. Further, the selectivity ratio in data set [23] is > 32.

As for `COC12[C@@H]3N[C@@H]3CN1C1=C(C(=O)C(NCc3cccs3)=C(C)C1=O)[C@@H]2COC(N)=O` (stereo partly drawn), the Change in data set [25] was -2%; in data set [26] it was -26%; in data set [27], -5%; in data set [28], -32%; in data set [29], -33%; in data set [30] it was -11%. Besides, the minimal effective dose in data set [13] came out at 3.2 mg/kg. In [21], this molecule came in with a T/C of 167%. In addition, the selectivity ratio in data set [23] was determined as 4.

Consider `COC12[C@@H](COC(N)=O)C3=C(C(=O)C(C)=C(N4CC4)C3=O)N1C[C@@H]1[C@H]2N1C` (stereo partly drawn), for which the Change in data set [31] is on record as 1%; in data set [32] it was 39%; in data set [33], 11%; in data set [34], -15%; in data set [35], -20%; in [36], -17%. Moreover, the Change is listed as 7% in [37]; -12.3% in [38]; 5% in data set [39]; 25% in [40]; 31% in data set [41]; -13% in data set [42]. In addition, the minimal effective dose in data set [43] worked out at 0.2 mg/kg. The same molecule returned a T/C in [44] of 248%. For the same molecule, the selectivity ratio in data set [23] is 16.

Source of the values: ChEMBL document CHEMBL1121685, “Development of new mitomycin C and porfiromycin analogues” (J Med Chem, 1981).
